ChEMBL document CHEMBL1153629, “Antitumor activity of deoxypodophyllotoxin isolated from Anthriscus sylvestris: Induction of G2/M cell cycle arrest and caspase-dependent apoptosis” (2009)
Activity calls are given as the source filed them. The calls are words filed in the database; no cut-off is given here.

Assays:
HeLa [1] = test: Cell cycle arrest in human HeLa cells assessed as accumulation at sub G1 phase at 0.5 uM after 24 hrs using propidium iodide staining by FACS analysis; format: functional
In short: (§1)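 HeLa cells grown in DMEM/FBS, 24 h to adhere, then given 0.5 µM from DMSO stock (DMSO <0.1% in medium). Harvested at 0, 12, 24 and 48 h, PBS-washed and fixed in 70% ethanol. Stained with 50 µg/ml propidium iodide plus 100 µg/ml RNase A at 37 °C in the dark for ≥3 h. Read by flow cytometry; sub-G1 fraction scored as apoptotic.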

HeLa [2] = test: Induction of apoptosis in human HeLa cells assessed as breakdown of nuclei by immunostaining method; format: functional, cell-based
In short: (§2)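 HeLa cells exposed to 0.5 µM for 48 h. Microtubules stained with anti-α-tubulin and an Alexa Fluor 488 secondary antibody, DNA with TO-PRO-3 iodide. Fragmented nuclei scored by confocal microscopy.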

HeLa [3] = test: Cell cycle arrest at G2/M phase in human HeLa cells assessed as decrease in cyclin A expression at 0.5 uM after 48 hrs by Western blot analysis; format: functional, cell-based
In short: (§3)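 HeLa cells treated with 0.5 µM for 0–48 h (sampled at 0, 3, 6, 12, 24, 48 h). Whole-cell lysates made in 20 mM HEPES pH 7.2, 1% Triton X-100, 10% glycerol, 150 mM NaCl, leupeptin, 1 mM PMSF. Lysates run on SDS–PAGE, immunoblotted with the indicated antibodies, GAPDH as loading control.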

HeLa [4] = test: Induction of apoptosis in human HeLa cells assessed as fragmentation of chromosomal DNA by immunostaining method; format: functional, cell-based; in short: as §2
HeLa [5] = test: Cell cycle arrest in human HeLa cells assessed as accumulation at sub G1 phase at 0.5 uM after 48 hrs using propidium iodide staining by FACS analysis; format: functional; in short: as §1
HeLa [6] = test: Cell cycle arrest in human HeLa cells assessed as accumulation at G2 phase at 0.5 uM after 24 hrs using propidium iodide staining by FACS analysis; format: functional; in short: as §1
HeLa [7] = test: Cell cycle arrest in human HeLa cells assessed as accumulation at S phase at 0.5 uM after 24 hrs using propidium iodide staining by FACS analysis; format: functional; in short: as §1
HeLa [8] = test: Cell cycle arrest in human HeLa cells assessed as accumulation at G2 phase at 0.5 uM after 12 hrs using propidium iodide staining by FACS analysis; format: functional; in short: as §1
HeLa [9] = test: Induction of apoptosis in human HeLa cells assessed as caspase 3 cleavage at 0.5 uM; format: functional, cell-based; conditions: TDE = time-dependent effect; in short: as §3
HeLa [10] = test: Inhibition of microtubule assembly in human HeLa cells assessed as loss of stabilization of microtubule bundles by immunofluorescence staining; format: cell-based
In short: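 HeLa cells given 0.25 µM for 24 h alongside DMSO vehicle and 0.1 µM taxol controls. Indirect immunofluorescence with anti-α-tubulin and an Alexa Fluor 488 secondary antibody; microtubule network imaged by spectral confocal microscopy.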

[11] = Inhibition of tubulin polymerization by turbidity assay
In short: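 Turbidity assay: tubulin in reaction buffer with GTP at 37 °C, test agent at 0.25 and 0.50 µM, taxol 0.1 µM as positive control. A340 read every 30 s for 60 min with gentle plate agitation.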

HeLa [12] = test: Induction of apoptosis in human HeLa cells assessed as caspase 7 cleavage at 0.5 uM; format: functional, cell-based; conditions: TDE = time-dependent effect; in short: as §3
HeLa [13] = test: Cell cycle arrest at G2/M phase in human HeLa cells assessed as increase in cyclin B1 expression at 0.5 uM after 3 to 24 hrs by Western blot analysis; format: functional, cell-based; in short: as §3
HeLa [14] = test: Cell cycle arrest in human HeLa cells assessed as accumulation at S phase at 0.5 uM after 48 hrs using propidium iodide staining by FACS analysis; format: functional; in short: as §1
HeLa [15] = test: Cell cycle arrest in human HeLa cells assessed as accumulation at G1 phase at 0.5 uM after 48 hrs using propidium iodide staining by FACS analysis; format: functional; in short: as §1
HeLa [16] = test: Cell cycle arrest in human HeLa cells assessed as accumulation at sub G1 phase at 0.5 uM after 12 hrs using propidium iodide staining by FACS analysis; format: functional; in short: as §1
HeLa [17] = test: Induction of apoptosis in human HeLa cells assessed as PARP cleavage after 24 to 48 hrs by Western blot analysis; format: functional, cell-based; in short: as §3
HeLa [18] = test: Cell cycle arrest in human HeLa cells assessed as accumulation at G2 phase at 0.5 uM after 48 hrs using propidium iodide staining by FACS analysis; format: functional; in short: as §1
HeLa [19] = test: Cell cycle arrest in human HeLa cells assessed as accumulation at G1 phase at 0.5 uM after 12 hrs using propidium iodide staining by FACS analysis; format: functional; in short: as §1
HeLa [20] = test: Cell cycle arrest in human HeLa cells assessed as accumulation at S phase at 0.5 uM after 12 hrs using propidium iodide staining by FACS analysis; format: functional; in short: as §1
HeLa [21] = test: Cell cycle arrest in human HeLa cells assessed as accumulation at G1 phase at 0.5 uM after 24 hrs using propidium iodide staining by FACS analysis; format: functional; in short: as §1
HeLa [22] = test: Antiproliferative activity against human HeLa cells at 0.25 uM after 24 hrs; format: functional, cell-based
In short: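 HeLa cells in 96-well culture, treated for 12, 24 and 48 h, done in triplicate; after treatment, incubated 24 h more at 37 °C, 5% CO2. WST-8 (Cell Counting Kit-8) added, OD read at 450 nm after 30 min. Survival expressed relative to untreated cells; two further independent experiments.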

HeLa [23] = test: Antiproliferative activity against human HeLa cells at 0.1 uM after 24 hrs; format: functional, cell-based
In short: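 HeLa cells grown in DMEM with FBS were seeded in 96-well plates and exposed for 12, 24 or 48 h to compound dissolved in DMSO (final DMSO under 0.1%). WST-8 (Cell Counting Kit-8) was added, and OD at 450 nm was read after 30 min. Survival was expressed as % of untreated control, in triplicate, with two further independent experiments.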

Q: Which Activity (HeLa [1]) does the source give for COc1cc([C@@H]2c3cc4c(cc3C[C@H]3COC(=O)[C@@H]32)OCO4)cc(OC)c1OC [DESOXYPODOPHYLLOTOXIN] here?
A: Its Activity is 4.5%.

Q: And the Activity (HeLa [2])?
A: Its Activity is “Active”.

Q: What about the Activity (HeLa [3]) of the same molecule?
A: Its Activity is “Active”.

Q: What about the Activity (HeLa [4]) of the same molecule?
A: The Activity was “Active”.

Q: And the Activity (HeLa [5])?
A: The Activity was 29.7%.

Q: And the Activity (HeLa [6])?
A: The Activity was 87.8%.

Q: What about the Activity (HeLa [7]) of the same molecule?
A: The Activity was 8.6%.

Q: What about the Activity (HeLa [8]) of the same molecule?
A: The Activity was 58.9%.

Q: And the Activity (HeLa [9])?
A: The Activity was “tde”.

Q: And the Activity (HeLa [10])?
A: Its Activity is “inactive”.

Q: What about the Activity [11] of the same molecule?
A: The Activity was “Dose-dependent effect”.

Q: And the Activity (HeLa [12])?
A: Its Activity is “tde”.

Q: What about the Activity (HeLa [13]) of the same molecule?
A: Its Activity is “Active”.

Q: And the Activity (HeLa [14])?
A: The Activity was 11%.

Q: What about the Activity (HeLa [15]) of the same molecule?
A: Its Activity is 6.8%.

Q: And the Activity (HeLa [16])?
A: Its Activity is 0.2%.

Q: What about the Activity (HeLa [17]) of the same molecule?
A: Its Activity is “Active”.

Q: And the Activity (HeLa [18])?
A: Its Activity is 82.1%.

Q: What about the Activity (HeLa [19]) of the same molecule?
A: The Activity was 12%.

Q: And the Activity (HeLa [20])?
A: The Activity was 28.9%.

Q: And the Activity (HeLa [21])?
A: Its Activity is 3.5%.

Q: And the Activity (HeLa [22])?
A: The Activity was “Active”.

Q: For CC(=O)O[C@H]1C(=O)[C@@]2(C)[C@H]([C@H](OC(=O)c3ccccc3)[C@]3(O)C[C@H](OC(=O)[C@H](O)[C@@H](NC(=O)c4ccccc4)c4ccccc4)C(C)=C1C3(C)C)[C@]1(OC(C)=O)CO[C@@H]1C[C@@H]2O, which Activity (HeLa [23]) is on record?
A: Its Activity is “Active”.

Q: What about the Activity [11] of the same molecule?
A: Its Activity is “inactive”.
